In ChEMBL document CHEMBL1131072, “Synthesis, physicochemical properties, and evaluation of N-substituted-2-alkyl-3-hydroxy-4(1H)-pyridinones” (J Med Chem, 1998):

Key:
[1] = Partition coefficient (logD7.4); format: physicochemical; settings: octanol/water, pH 7.4
Method in brief: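 Shake-flask used a 100:1 or 1:100 phase ratio, 1 h stirring, centrifugation, and aqueous absorbance, repeated at least four times. Fe complexes were made at 10:1 ligand:Fe (10^-3/10^-4 M) and read at 460 nm. Reported as mean ± SD.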

Rattus norvegicus [2] = experiment: The amount iron excretion in the bile duct-cannulated rats when iron chelator administered orally at dose 132 mg/kg; format: functional; settings: route oral
Method in brief: (§1)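 Non-iron-overloaded male Fischer rats (200–240 g) with bile-duct cannulas in metabolic cages. Control bile/urine was collected for 3 h; chelator was then given subcutaneously or by gavage. Bile was collected in 3-h fractions over 24 h, plus 24-h urine. Iron was measured by bathophenanthroline colorimetry (TCA/HCl, 65 °C 4 h, A535) against iron standards after blank subtraction.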

Rattus norvegicus [3] = experiment: The amount iron excretion in the bile duct-cannulated rats when iron chelator administered subcutaneously at dose 132 mg/kg; format: functional; settings: route subcutaneous; method in brief: as §1
[4] = Compound was tested for equilibrium constants (pKa2) of the (hydroxyalkyl)pyridinone corresponds to the 3-hydroxy function spectrophotometrically..
Rattus norvegicus [5] = experiment: The amount iron excretion in the bile duct-cannulated rats when iron chelator administered subcutaneously at dose 122 mg/kg; format: functional; settings: route subcutaneous; method in brief: as §1
[6] = Spectrophotometric values of pKa2 and pKa3
[7] = Compound was tested for equilibrium constants (pKa1) spectrophotometrically.; format: physicochemical; settings: read-out: pKa1
Method in brief: (§2)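 The UV/vis spectrum was recorded alongside each potentiometric titration step: 0.1 M KCl, HCl-acidified, titrated with 0.2 M KOH at 25 ± 0.5 °C under argon. Spectral data were fitted with TITRFIT (modified NONLIN) to give pKa, accurate to ±0.02 pH unit.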

[8] = Compound was tested for equilibrium constants (pKa1) potentiometrically; format: physicochemical; settings: read-out: pKa1
Method in brief: (§3)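 Potentiometric titration in 0.1 M KCl (25 mL), acidified with 0.2 M HCl and titrated with 0.2 M KOH in 0.01-mL increments. Run at 25 ± 0.5 °C under argon, with the electrode zero set by a blank titration (Gran's plot). Data were fitted with TITRFIT; pKa accuracy ±0.02 pH unit.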

Rattus norvegicus [9] = experiment: The amount iron excretion in the bile duct-cannulated rats when iron chelator administered orally at dose 122 mg/kg; format: functional; settings: route oral; method in brief: as §1
[10] = Potentiometric values of pKa2 and pKa3
[11] = Compound was tested for equilibrium constants (pKa2) of the (hydroxyalkyl)pyridinone corresponds to the 3-hydroxy function potentiometrically
[12] = Compound was tested for equilibrium constants (pKa3) of the (carboxyalkyl) pyridinone corresponds to the […] function spectrophotometrically..; format: physicochemical; settings: read-out: pKa3; method in brief: as §2
[13] = Compound was tested for equilibrium constants (pKa3) of the (carboxyalkyl) pyridinone corresponds to the […] function potentiometrically; format: physicochemical; settings: read-out: pKa3; method in brief: as §3
Rattus norvegicus [14] = experiment: The amount iron excretion in the bile duct-cannulated rats when iron chelator administered subcutaneously at dose 100 mg/kg; format: functional; settings: route subcutaneous
Method in brief: (§4)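 Male Fischer rats (200–240 g), non-iron-overloaded and bile duct-cannulated, were kept in metabolic cages. Control bile and urine were collected for 3 h, then compound was given (subcutaneously or by gavage). Bile was collected at 3-h intervals over 24 h, with urine pooled over 24 h. Buprenorphine was given for analgesia. Iron was read by bathophenanthroline colorimetry (535 nm) after acid digestion (65 °C, 4 h) against iron standards.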

Rattus norvegicus [15] = experiment: The amount iron excretion in the bile duct-cannulated rats when iron chelator administered orally at dose 100 mg/kg; format: functional; settings: route oral; method in brief: as §4
[16] = Compound was determined for their affinity constants(log K3) with Fe(III) complex.; format: ADME
Method in brief: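 Stepwise constants K1, K2 and K3 came from simultaneous spectrophotometric/potentiometric pH titrations of ligand with iron(III). Parameters were obtained by global optimization over titrations at several ligand and iron(III) concentrations, using the Fe3+/L− stepwise model (FeL2+, FeL2+, FeL3).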

[17] = Compound was determined for their affinity constants(log K1) with Fe(III) complex.; format: ADME
Method in brief: (§5)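 Stepwise Fe(III) stability constants (K1, K2, K3) came from simultaneous spectrophotometric/potentiometric pH titrations of ligand with iron(III) at several ligand and Fe(III) concentrations. Parameters were fitted by global optimization, and spectra were followed across pH.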

[18] = Compound was determined for their affinity constants(log K2) with Fe(III) complex; format: ADME; method in brief: as §5

SMILES: CCc1c(O)c(=O)ccn1CCCCO
- logD [1]: -0.28

SMILES: CCCCCn1ccc(=O)c(O)c1C
- logD [1]: 1.24

SMILES: CCCCn1ccc(=O)c(O)c1C
- logD [1]: 0.7

SMILES: Cc1c(O)c(=O)ccn1CCCO
- Iron excretion (Rattus norvegicus [2]): 414 µg/kg
- Iron excretion (Rattus norvegicus [3]): 383 µg/kg

SMILES: CCc1c(O)c(=O)ccn1CC
- logD [1]: 0.23

SMILES: CCCCCCn1ccc(=O)c(O)c1C
- logD [1]: 1.89

SMILES: CCc1nccc(O)c1O
- logD [1]: 0.05

SMILES: CCc1c(O)c(=O)ccn1CCOC
- logD [1]: 0.04

SMILES: CCOCCCn1ccc(=O)c(O)c1CC
- logD [1]: 0.72

SMILES: CCCn1ccc(=O)c(O)c1CC
- logD [1]: 0.7

SMILES: CCCNC(=O)CCn1ccc(=O)c(O)c1C
- logD [1]: -0.4

SMILES: COCC(C)n1ccc(=O)c(O)c1C (stereo unspecified)
- logD [1]: -0.26

SMILES: Cc1c(O)c(=O)ccn1CCCCO
- logD [1]: -0.75

SMILES: Cc1c(O)c(=O)ccn1CCO
- pKa [4]: 9.72
- Iron excretion (Rattus norvegicus [5]): 353 µg/kg
- pKa [6]: 9.72
- pKa [7]: 3.43
- pKa [8]: 3.44
- Iron excretion (Rattus norvegicus [9]): 272 µg/kg
- pKa [10]: 9.65
- pKa [11]: 9.65
- logD [1]: -1.1

SMILES: Cc1c(O)c(=O)ccn1CCCC(=O)O
- logD [1]: -2.75

SMILES: CCN(C)C(=O)CCn1ccc(=O)c(O)c1C
- logD [1]: -0.66

SMILES: CCN(CC)C(=O)CCn1ccc(=O)c(O)c1C
- logD [1]: -0.36

SMILES: Cc1c(O)c(=O)ccn1CCC(=O)N(C)C
- logD [1]: -1

SMILES: CCc1c(O)c(=O)ccn1C(C)C
- logD [1]: 0.73

SMILES: Cc1c(O)c(=O)ccn1CCC(=O)O
- pKa [6]: 9.51
- pKa [7]: 3.19
- pKa [8]: 3.1
- pKa [12]: 9.51
- pKa [13]: 9.49
- pKa [10]: 9.49
- logD [1]: -2.92

SMILES: Cc1c(O)c(=O)ccn1CCC(=O)NC(C)C
- logD [1]: -0.47

SMILES: CCCCn1ccc(=O)c(O)c1CC
- logD [1]: 1.22

SMILES: CCc1c(O)c(=O)ccn1C
- logD [1]: -0.21

SMILES: Cc1c(O)c(=O)ccn1C [DEFERIPRONE]
- Iron excretion (Rattus norvegicus [14]): 292 µg/kg
- Iron excretion (Rattus norvegicus [15]): 351 µg/kg
- pKa [6]: 9.64
- Log K3 [16]: 9.8
- Log K1 [17]: 14.9
- Log K2 [18]: 12.2
- logD [1]: -0.77
